How the values were obtained:
Enterococcus faecalis = test: Antibacterial activity against Streptococcus faecalis assessed as inhibition of microbial growth incubated for 18 to 22 hrs by broth microdilution method; format: functional
Summary of the method: (§1)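 Broth microdilution in Mueller-Hinton II broth following NCCLS recommendations; compounds dissolved in DMSO.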

[Candida] sake = Antifungal activity against Candida sake clinical isolates assessed as inhibition of microbial growth incubated for 24 hrs by broth microdilution method; format: functional; conditions: Fermentozyma sake
Summary of the method: (§2)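 Twenty-two clinical Candida isolates (8 C. albicans, 4 C. glabrata, 3 C. tropicalis, 3 C. krusei, 2 C. parapsilosis, 2 C. sake) were identified by colony morphology and biochemistry and subcultured at 35 °C for purity. Compounds were dissolved in DMSO and tested by broth microdilution in Sabouraud dextrose broth per NCCLS/CLSI/EUCAST guidance. Values are geometric mean MIC per species (µg/mL).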

Candida parapsilosis = test: Antifungal activity against Candida parapsilosis clinical isolates assessed as inhibition of microbial growth incubated for 24 hrs by broth microdilution method; format: functional; conditions: Lodderomyces parapsilosis; summary of the method: as §2
Proteus mirabilis = test: Antibacterial activity against Proteus mirabilis assessed as inhibition of microbial growth incubated for 18 to 22 hrs by broth microdilution method; format: functional; summary of the method: as §1
[1] = tested on: Streptococcus alpha-hemolyticus (Streptococcus sp.); test: Antibacterial activity against Streptococcus Streptococcus alpha hemolyticus assessed as inhibition of microbial growth incubated for 18 to 22 hrs by broth microdilution method
Klebsiella oxytoca = test: Antibacterial activity against Klebsiella oxytoca assessed as inhibition of microbial growth incubated for 18 to 22 hrs by broth microdilution method; format: functional; summary of the method: as §1
Enterobacter = test: Antibacterial activity against Enterobacter spp. assessed as inhibition of microbial growth incubated for 18 to 22 hrs by broth microdilution method; format: functional; summary of the method: as §1
Staphylococcus aureus = test: Antibacterial activity against Staphylococcus aureus assessed as inhibition of microbial growth incubated for 18 to 22 hrs by broth microdilution method; format: functional; summary of the method: as §1
Pichia kudriavzevii = test: Antifungal activity against Candida krusei clinical isolates assessed as inhibition of microbial growth incubated for 24 hrs by broth microdilution method; format: functional; summary of the method: as §2
Candida albicans = test: Antifungal activity against Candida albicans clinical isolates assessed as inhibition of microbial growth incubated for 24 hrs by broth microdilution method; format: functional; summary of the method: as §2
Escherichia coli = test: Antibacterial activity against Escherichia coli assessed as inhibition of microbial growth incubated for 18 to 22 hrs by broth microdilution method; format: functional; summary of the method: as §1
Candida tropicalis = test: Antifungal activity against Candida tropicalis clinical isolates assessed as inhibition of microbial growth incubated for 24 hrs by broth microdilution method; format: functional; summary of the method: as §2
Nakaseomyces glabratus = test: Antifungal activity against Candida glabrata clinical isolates assessed as inhibition of microbial growth incubated for 24 hrs by broth microdilution method; format: functional; summary of the method: as §2
Staphylococcus warneri = test: Antibacterial activity against Staphylococcus warneri assessed as inhibition of microbial growth incubated for 18 to 22 hrs by broth microdilution method; format: functional; summary of the method: as §1

| Compound | MIC (Enterococcus faecalis) [µg/mL] | MIC ([Candida] sake) [µg/mL] | MIC (Candida parapsilosis) [µg/mL] | MIC (Proteus mirabilis) [µg/mL] | MIC (Klebsiella oxytoca) [µg/mL] | MIC (Enterobacter) [µg/mL] | MIC (Staphylococcus aureus) [µg/mL] | MIC (Pichia kudriavzevii) [µg/mL] | MIC (Candida albicans) [µg/mL] | MIC (Escherichia coli) [µg/mL] | MIC (Candida tropicalis) [µg/mL] | MIC (Nakaseomyces glabratus) [µg/mL] | MIC (Staphylococcus warneri) [µg/mL] | MIC [1] [µg/mL] |
| --- | --- | --- | --- | --- | --- | --- | --- | --- | --- | --- | --- | --- | --- | --- |
| C/C(=N/N=C1\NC(=O)CS1)c1ccccc1 | ≥ 256 | 16 | 16 | ≥ 256 | ≥ 256 | ≥ 256 | ≥ 256 | 8 | 2 | ≥ 256 | 16 | 2 | ≥ 256 | ≥ 256 |
| C/C(=N/N=C1\NC(=O)CS1)c1cccc2ccccc12 | ≥ 256 | 2 | 2 | ≥ 256 | ≥ 256 | ≥ 256 | ≥ 256 | 16 | 2 | ≥ 256 | 16 | 2 | ≥ 256 | ≥ 256 |
| O=C1CS/C(=N/N=C\c2ccccc2)N1 | ≥ 256 | 2 | 128 | ≥ 256 | ≥ 256 | ≥ 256 | ≥ 256 | 16 | 4 | ≥ 256 | 4 | 8 | ≥ 256 | ≥ 256 |
| CCC/C(CC)=N\N=C1/NC(=O)CS1 | ≥ 256 | 2 | 4 | ≥ 256 | ≥ 256 | ≥ 256 | ≥ 256 | 2 | 2 | ≥ 256 | 16 | 2 | ≥ 256 | ≥ 256 |
| C/C(=N/N=C1\NC(=O)CS1)c1ccc2ccccc2c1 | ≥ 256 | 256 | 256 | ≥ 256 | ≥ 256 | ≥ 256 | ≥ 256 | 16 | 32 | ≥ 256 | 32 | 16 | ≥ 256 | ≥ 256 |
| CC(=O)c1ccc(/C(C)=N\N=C2/NC(=O)CS2)cc1 | ≥ 256 | 8 | 2 | ≥ 256 | ≥ 256 | ≥ 256 | ≥ 256 | 8 | 2 | ≥ 256 | 2 | 2 | ≥ 256 | ≥ 256 |

More lines, main results first:

| MIC (Enterococcus faecalis) [µg/mL] | MIC ([Candida] sake) [µg/mL] | MIC (Candida parapsilosis) [µg/mL] | MIC (Proteus mirabilis) [µg/mL] | MIC (Klebsiella oxytoca) [µg/mL] | MIC (Enterobacter) [µg/mL] | MIC (Staphylococcus aureus) [µg/mL] | MIC (Pichia kudriavzevii) [µg/mL] | MIC (Candida albicans) [µg/mL] | MIC (Escherichia coli) [µg/mL] | MIC (Candida tropicalis) [µg/mL] | MIC (Nakaseomyces glabratus) [µg/mL] | MIC (Staphylococcus warneri) [µg/mL] | Compound | MIC [1] [µg/mL] |
| --- | --- | --- | --- | --- | --- | --- | --- | --- | --- | --- | --- | --- | --- | --- |
| ≥ 256 | 16 | 16 | ≥ 256 | ≥ 256 | ≥ 256 | ≥ 256 | 16 | 16 | ≥ 256 | 16 | 16 | ≥ 256 | CC1CCC(=N/N=C2\NC(=O)CS2)CC1 (stereo not given) | ≥ 256 |
| ≥ 256 | 2 | 128 | ≥ 256 | ≥ 256 | ≥ 256 | ≥ 256 | 2 | 2 | ≥ 256 | 32 | 2 | ≥ 256 | CC1(C)CCC/C(=N/N=C2\NC(=O)CS2)C1 | ≥ 256 |
| ≥ 256 | 256 | 256 | ≥ 256 | ≥ 256 | ≥ 256 | ≥ 256 | 256 | 256 | ≥ 256 | 256 | 256 | ≥ 256 | O=C1CS/C(=N/N=C\c2cccc3ccccc23)N1 | ≥ 256 |
| ≥ 256 | 4 | 2 | ≥ 256 | ≥ 256 | ≥ 256 | ≥ 256 | 2 | 2 | ≥ 256 | 8 | 2 | ≥ 256 | CC(C)=C/C(C)=N\N=C1/NC(=O)CS1 | ≥ 256 |
| ≥ 256 | 8 | 4 | ≥ 256 | ≥ 256 | ≥ 256 | ≥ 256 | 8 | 16 | ≥ 256 | 16 | 8 | ≥ 256 | O=C1CS/C(=N/N=C\c2cccc([N+](=O)[O-])c2)N1 | ≥ 256 |
| ≥ 256 | 256 | 256 | ≥ 256 | ≥ 256 | ≥ 256 | ≥ 256 | 16 | 16 | ≥ 256 | 8 | 16 | ≥ 256 | C/C(=N/N=C1\NC(=O)CS1)c1ccncc1 | ≥ 256 |
| ≥ 256 | 2 | 2 | ≥ 256 | ≥ 256 | ≥ 256 | ≥ 256 | 2 | 8 | ≥ 256 | 8 | 8 | ≥ 256 | CC1CCC/C(=N/N=C2\NC(=O)CS2)C1 (stereo not given) | ≥ 256 |
| ≥ 256 | 8 | 128 | ≥ 256 | ≥ 256 | ≥ 256 | ≥ 256 | 16 | 16 | ≥ 256 | 4 | 8 | ≥ 256 | O=C1CS/C(=N/N=C\c2ccccc2[N+](=O)[O-])N1 | ≥ 256 |
| ≥ 256 | 2 | 4 | ≥ 256 | ≥ 256 | ≥ 256 | ≥ 256 | 2 | 2 | ≥ 256 | 32 | 2 | ≥ 256 | C/C(=N/N=C1\NC(=O)CS1)C1CC1 | ≥ 256 |
